Data published in ChEMBL document CHEMBL4400511, “Benzothiopyranoindole- and pyridothiopyranoindole-based antiproliferative agents targeting topoisomerases” (2019).
The source made the active and inactive calls. No cut-off for these calls is given here.

Tests used:
HeLa = experiment: Growth inhibition in human HeLa cells after 72 hrs by trypan blue dye-based assay; type: functional
Summary of the method: (§1)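 Three human tumour lines were used: HeLa (cervix adenocarcinoma), A-431 (epidermoid/squamous carcinoma) and MSTO-211H (biphasic mesothelioma). GI50 is the µM concentration giving 50% cell death relative to the untreated control culture. Ellipticine was run as reference.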

[1] = target: T1, DNA topoisomerase 1 (Homo sapiens) (UniProt P11387); experiment: Inhibition of recombinant human topoisomerase 1 assessed as decrease in relaxation of supercoiled pBR322 DNA after 60 mins by ethidium bromide staining based agarose gel electrophoresis method
T1 sequence (whole entry): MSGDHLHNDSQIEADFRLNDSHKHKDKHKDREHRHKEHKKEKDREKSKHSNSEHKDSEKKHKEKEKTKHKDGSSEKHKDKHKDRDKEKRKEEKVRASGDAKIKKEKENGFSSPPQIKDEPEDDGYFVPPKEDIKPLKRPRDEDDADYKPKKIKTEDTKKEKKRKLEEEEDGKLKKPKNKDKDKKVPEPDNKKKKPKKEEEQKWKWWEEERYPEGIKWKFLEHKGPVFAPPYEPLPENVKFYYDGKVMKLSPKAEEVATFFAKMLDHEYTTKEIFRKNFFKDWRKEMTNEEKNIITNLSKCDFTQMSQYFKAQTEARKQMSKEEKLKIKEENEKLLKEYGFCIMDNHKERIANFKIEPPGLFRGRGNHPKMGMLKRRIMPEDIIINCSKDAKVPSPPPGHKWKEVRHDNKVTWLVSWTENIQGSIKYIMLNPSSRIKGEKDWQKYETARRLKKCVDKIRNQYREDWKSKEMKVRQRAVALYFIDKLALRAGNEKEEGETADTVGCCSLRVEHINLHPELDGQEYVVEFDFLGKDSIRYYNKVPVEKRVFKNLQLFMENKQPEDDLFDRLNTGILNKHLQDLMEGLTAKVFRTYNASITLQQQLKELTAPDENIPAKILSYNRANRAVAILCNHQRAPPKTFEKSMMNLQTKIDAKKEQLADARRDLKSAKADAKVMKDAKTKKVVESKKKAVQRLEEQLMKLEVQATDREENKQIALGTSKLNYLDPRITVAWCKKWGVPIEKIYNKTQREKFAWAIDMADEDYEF
Summary of the method: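 Human recombinant Topo I was incubated with supercoiled pBR322 DNA, with or without compound at a series of µM concentrations. Read-out is the number of relaxed topoisomers formed.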

[2] = target: DNA topoisomerase 2-alpha (Homo sapiens) (UniProt P11388); experiment: Inhibition of recombinant human topoisomerase 2alpha assessed as decrease in relaxation of supercoiled pBR322 DNA after 60 mins by ethidium bromide staining based agarose gel electrophoresis method
Summary of the method: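 Topo II was incubated with supercoiled pBR322 DNA, with or without compound at a series of µM concentrations. Read-out is topoisomer formation from supercoiled DNA on a gel. Reference is 10 µM m-AMSA.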

Salmon testes DNA [3] = experiment: Binding affinity to salmon DNA at compound to DNA ratio of 0.04 by linear flow dichroism analysis; type: nucleic-acid assay; details: Salmonidae
A-431 = experiment: Growth inhibition in human A431 cells after 72 hrs by trypan blue dye-based assay; type: functional; details: A-431, 72 h; summary of the method: as §1
MSTO-211H = experiment: Growth inhibition in human MSTO-211H cells after 72 hrs by trypan blue dye-based assay; type: functional; summary of the method: as §1
[4] = target: DNA topoisomerase 2-alpha (Homo sapiens) (UniProt P11388); experiment: Poison activity at recombinant human topoisomerase-2 assessed as stabilization of covalent topo-2-DNA cleavage complex by measuring linear DNA formation at 10 uM using supercoiled pBR322 DNA as substrate after 60 mins by agarose gel electrophoresis method
Summary of the method: (§2)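 Cleavable-complex assay: supercoiled pBR322 DNA was incubated with Topo II, with or without compound at a series of µM concentrations. Enzyme-mediated linear DNA marks cleavage-complex stabilisation. Reference poison is 10 µM m-AMSA.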

[5] = target: T1, DNA topoisomerase 1 (Homo sapiens); experiment: Poison activity at recombinant human topoisomerase-1 assessed as stabilization of covalent topo-1-DNA cleavage complex by measuring nicked DNA formation at 0.5 to 50 uM using supercoiled pBR322 DNA as substrate after 60 mins by agarose gel electrophoresis method
Summary of the method: (§3)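 Cleavable-complex assay: supercoiled pBR322 DNA was incubated with Topo I, with or without compound at a series of µM concentrations. Nicked DNA formation marks covalent complex stabilisation. Reference is 0.5 µM camptothecin.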

Salmon testes DNA [6] = experiment: Binding affinity to salmon DNA at compound to DNA ratio of 0.02 to 0.04 by linear flow dichroism analysis; type: nucleic-acid assay; details: Salmonidae
Salmon testes DNA [7] = experiment: Binding affinity to salmon DNA at compound to DNA ratio of 0.08 by linear flow dichroism analysis; type: nucleic-acid assay; details: Salmonidae
[8] = target: T1, DNA topoisomerase 1 (Homo sapiens); experiment: Poison activity at recombinant human topoisomerase-1 assessed as stabilization of covalent topo-1-DNA cleavage complex by measuring nicked DNA formation using supercoiled pBR322 DNA as substrate after 60 mins by agarose gel electrophoresis method; summary of the method: as §3
[9] = target: DNA topoisomerase 2-alpha (Homo sapiens) (UniProt P11388); experiment: Poison activity at recombinant human topoisomerase-2 assessed as stabilization of covalent topo-2-DNA cleavage complex by measuring linear DNA formation up to 50 uM using supercoiled pBR322 DNA as substrate after 60 mins by agarose gel electrophoresis method; summary of the method: as §2

DNA topoisomerase 2-alpha (Homo sapiens), sequence (P11388 whole entry): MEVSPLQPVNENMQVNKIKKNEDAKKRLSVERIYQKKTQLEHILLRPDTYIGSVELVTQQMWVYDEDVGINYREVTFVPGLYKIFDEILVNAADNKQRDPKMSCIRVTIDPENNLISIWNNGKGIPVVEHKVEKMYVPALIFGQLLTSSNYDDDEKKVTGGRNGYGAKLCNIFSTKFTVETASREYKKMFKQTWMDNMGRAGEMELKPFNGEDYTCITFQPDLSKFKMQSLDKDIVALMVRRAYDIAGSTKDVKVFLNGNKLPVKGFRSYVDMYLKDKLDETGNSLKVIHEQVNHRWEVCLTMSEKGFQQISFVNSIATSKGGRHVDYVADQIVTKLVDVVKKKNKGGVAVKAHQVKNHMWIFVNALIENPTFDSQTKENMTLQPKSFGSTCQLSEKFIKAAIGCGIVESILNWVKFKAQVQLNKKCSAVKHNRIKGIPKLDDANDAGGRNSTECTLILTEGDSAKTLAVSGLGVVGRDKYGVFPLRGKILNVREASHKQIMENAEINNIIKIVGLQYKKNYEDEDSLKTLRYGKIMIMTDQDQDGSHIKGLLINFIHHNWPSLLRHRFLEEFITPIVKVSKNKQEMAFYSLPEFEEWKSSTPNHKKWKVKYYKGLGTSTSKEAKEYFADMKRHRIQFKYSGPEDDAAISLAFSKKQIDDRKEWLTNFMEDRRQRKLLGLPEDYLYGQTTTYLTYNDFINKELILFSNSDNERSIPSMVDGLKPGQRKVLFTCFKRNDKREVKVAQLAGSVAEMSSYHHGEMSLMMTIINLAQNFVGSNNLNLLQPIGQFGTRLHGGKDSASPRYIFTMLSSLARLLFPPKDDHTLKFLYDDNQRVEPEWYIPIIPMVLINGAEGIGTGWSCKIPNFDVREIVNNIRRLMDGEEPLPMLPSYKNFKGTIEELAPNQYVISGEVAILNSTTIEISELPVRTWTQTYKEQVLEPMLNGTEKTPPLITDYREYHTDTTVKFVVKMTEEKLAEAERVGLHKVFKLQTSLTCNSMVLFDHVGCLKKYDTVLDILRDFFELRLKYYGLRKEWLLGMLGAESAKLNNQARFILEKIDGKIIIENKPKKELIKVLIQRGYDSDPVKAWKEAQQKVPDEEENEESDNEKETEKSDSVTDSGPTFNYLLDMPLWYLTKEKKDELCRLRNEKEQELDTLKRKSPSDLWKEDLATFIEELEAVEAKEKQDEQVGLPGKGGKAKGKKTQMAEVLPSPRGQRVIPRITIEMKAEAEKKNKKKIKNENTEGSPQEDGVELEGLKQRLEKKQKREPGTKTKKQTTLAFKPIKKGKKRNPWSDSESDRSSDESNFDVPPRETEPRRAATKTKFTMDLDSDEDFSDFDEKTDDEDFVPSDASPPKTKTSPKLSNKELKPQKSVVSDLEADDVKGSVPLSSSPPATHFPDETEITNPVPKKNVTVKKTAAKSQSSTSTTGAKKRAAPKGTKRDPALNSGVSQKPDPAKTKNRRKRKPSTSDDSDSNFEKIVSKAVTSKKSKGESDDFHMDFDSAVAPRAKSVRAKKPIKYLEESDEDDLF

Compound | GI50 (HeLa) | inhibition [1] | inhibition [2] | Activity (Salmon testes DNA [3]) | GI50 (A-431) | GI50 (MSTO-211H) | Activity [4] | Activity [5] | Activity (Salmon testes DNA [6]) | Activity (Salmon testes DNA [7]) | Activity [8] | Activity [9]
CN(C)CCn1c2ccccc2c2sc3ncccc3c(=O)c21 | 1.55 µM | Dose-dependent effect | Dose-dependent effect | Active | 0.54 µM | 1.08 µM | Active | inactive | – | – | – | –
CCN(CC)CCn1c2ccccc2c2sc3ncccc3c(=O)c21 | 2.57 µM | Dose-dependent effect | Dose-dependent effect | Active | 0.47 µM | 1.33 µM | Active | inactive | – | – | – | –
CCN(CC)CCn1c2cc(OC)c(OC)cc2c2sc3cc(OC)ccc3c(=O)c21 | 1.75 µM | Dose-dependent effect | Dose-dependent effect | Active | 0.67 µM | 0.36 µM | Active | inactive | – | – | – | –
COc1ccc2c(=O)c3c(sc2c1)c1cc(OC)c(OC)cc1n3CCN(C)C | 0.74 µM | Dose-dependent effect | Dose-dependent effect | Active | 0.48 µM | 0.44 µM | Active | inactive | – | – | – | –
CCN(CC)CCn1c2cc(OC)c(OC)cc2c2sc3cc(Cl)ccc3c(=O)c21 | 4.55 µM | Dose-dependent effect | Dose-dependent effect | Active | 2.22 µM | 2.37 µM | Active | inactive | – | – | – | –
Cc1c2ccncc2c(C)c2c1[nH]c1ccccc12 [ELLIPTECINE] | 0.47 µM | – | – | – | 0.65 µM | 0.77 µM | – | – | Active | – | – | –
CCN(CC)CCn1c2ccc(Cl)cc2c2sc3cc(Cl)ccc3c(=O)c21 | 4.31 µM | Dose-dependent effect | Dose-dependent effect | – | 3.29 µM | 2.99 µM | Active | inactive | – | Active | – | –
CCN(CC)CCn1c2ccc(OC)cc2c2sc3cc(Cl)ccc3c(=O)c21 | 3.21 µM | Dose-dependent effect | Dose-dependent effect | – | 5.44 µM | 4.19 µM | Active | inactive | – | Active | – | –
CCN(CC)CCn1c2ccc(Cl)cc2c2sc3ncccc3c(=O)c21 | 4.2 µM | Dose-dependent effect | Dose-dependent effect | Active | 1.79 µM | 1.42 µM | Active | inactive | – | – | – | –
CCN(CC)CCn1c2cc(OC)c(OC)cc2c2sc3ncccc3c(=O)c21 | 6.93 µM | Dose-dependent effect | Dose-dependent effect | Active | 2.67 µM | 0.62 µM | Active | Active | – | – | – | –
CN(C)CCn1c2ccc(Cl)cc2c2sc3ncccc3c(=O)c21 | 3.02 µM | Dose-dependent effect | Dose-dependent effect | Active | 2 µM | 2.36 µM | Active | inactive | – | – | – | –
CCN(CC)CCn1c2ccc(OC)cc2c2sc3ccccc3c(=O)c21 | 2.79 µM | Dose-dependent effect | Dose-dependent effect | – | 2.08 µM | 1.61 µM | Active | inactive | – | Active | – | –
COc1cc2c3sc4cc(Cl)ccc4c(=O)c3n(CCN(C)C)c2cc1OC | 3.54 µM | Dose-dependent effect | Dose-dependent effect | Active | 3.19 µM | 1.82 µM | Active | inactive | – | – | – | –
COc1ccc2c(c1)c1sc3ccccc3c(=O)c1n2CCN(C)C | 5.81 µM | Dose-dependent effect | Dose-dependent effect | – | 2.24 µM | 2.37 µM | Active | inactive | – | Active | – | –
COc1cc(NS(C)(=O)=O)ccc1Nc1c2ccccc2nc2ccccc12 | – | – | – | – | – | – | Active | – | – | – | – | –
COc1ccc2c(c1)c1sc3ncccc3c(=O)c1n2CCN(C)C | 2.71 µM | Dose-dependent effect | Dose-dependent effect | Active | 1.42 µM | 0.75 µM | Active | inactive | – | – | – | –
CCN(CC)CCn1c2ccc(OC)cc2c2sc3ncccc3c(=O)c21 | 2.61 µM | Dose-dependent effect | Dose-dependent effect | Active | 1.9 µM | 0.7 µM | Active | inactive | – | – | – | –
CCN(CC)CCn1c2cc(OC)c(OC)cc2c2sc3ccccc3c(=O)c21 | 1.77 µM | Dose-dependent effect | Dose-dependent effect | Active | 1.11 µM | 0.7 µM | Active | Active | – | – | – | –
CN(C)CCn1c2ccc(Cl)cc2c2sc3cc(Cl)ccc3c(=O)c21 | 2.66 µM | Dose-dependent effect | Dose-dependent effect | – | 1.76 µM | 1.64 µM | Active | inactive | – | Active | – | –
COc1cc2c3sc4ncccc4c(=O)c3n(CCN(C)C)c2cc1OC | 1.7 µM | Dose-dependent effect | Dose-dependent effect | – | 0.71 µM | 0.35 µM | – | Active | Active | – | Dose-dependent effect | inactive
COc1ccc2c(c1)c1sc3cc(Cl)ccc3c(=O)c1n2CCN(C)C | 2.79 µM | Dose-dependent effect | Dose-dependent effect | – | 2.67 µM | 2.96 µM | Active | inactive | – | Active | – | –
